Active and inactive are the calls of the source. The calls are words filed in the database; no cut-off is given here.
How the values were obtained:
Prothrombin = Prothrombin (Bos taurus, UniProt P00735); experiment: (§1) Inhibition of bovine thrombin
Procedure, shortened: (§2)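 Room-temperature fluorogenic assay in 100 mM Tris-HCl (pH 8.5) with 100 mg/mL BSA. Enzyme and inhibitor were preincubated, then N-tBoc-Leu-Arg-Arg-AMC substrate was added. Hydrolysis was followed by fluorescence (ex 360 nm, em 480 nm) at six to seven inhibitor concentrations. Ki was taken from Dixon plots of two data sets at different substrate concentrations.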

[1] = Selectivity for human matriptase over bovine thrombin
Procedure, shortened: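 Enzyme was preincubated with inhibitor before substrate addition. Matriptase substrate: t-Boc-Gln-Ala-Arg-AMC; thrombin substrate: N-tBoc-Leu-Arg-Arg-AMC. AMC release read at ex 360/em 480 nm over six to seven inhibitor concentrations. Ki from Dixon plots using two substrate concentrations.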

Prothrombin (Bos taurus) = Prothrombin (Bos taurus) (UniProt P00735); experiment: as §1; procedure, shortened: as §2
[2] = target: T1, Suppressor of tumorigenicity 14 protein (Homo sapiens, UniProt Q9Y5Y6); experiment: Inhibition of human matriptase
T1 sequence (Q9Y5Y6 whole entry): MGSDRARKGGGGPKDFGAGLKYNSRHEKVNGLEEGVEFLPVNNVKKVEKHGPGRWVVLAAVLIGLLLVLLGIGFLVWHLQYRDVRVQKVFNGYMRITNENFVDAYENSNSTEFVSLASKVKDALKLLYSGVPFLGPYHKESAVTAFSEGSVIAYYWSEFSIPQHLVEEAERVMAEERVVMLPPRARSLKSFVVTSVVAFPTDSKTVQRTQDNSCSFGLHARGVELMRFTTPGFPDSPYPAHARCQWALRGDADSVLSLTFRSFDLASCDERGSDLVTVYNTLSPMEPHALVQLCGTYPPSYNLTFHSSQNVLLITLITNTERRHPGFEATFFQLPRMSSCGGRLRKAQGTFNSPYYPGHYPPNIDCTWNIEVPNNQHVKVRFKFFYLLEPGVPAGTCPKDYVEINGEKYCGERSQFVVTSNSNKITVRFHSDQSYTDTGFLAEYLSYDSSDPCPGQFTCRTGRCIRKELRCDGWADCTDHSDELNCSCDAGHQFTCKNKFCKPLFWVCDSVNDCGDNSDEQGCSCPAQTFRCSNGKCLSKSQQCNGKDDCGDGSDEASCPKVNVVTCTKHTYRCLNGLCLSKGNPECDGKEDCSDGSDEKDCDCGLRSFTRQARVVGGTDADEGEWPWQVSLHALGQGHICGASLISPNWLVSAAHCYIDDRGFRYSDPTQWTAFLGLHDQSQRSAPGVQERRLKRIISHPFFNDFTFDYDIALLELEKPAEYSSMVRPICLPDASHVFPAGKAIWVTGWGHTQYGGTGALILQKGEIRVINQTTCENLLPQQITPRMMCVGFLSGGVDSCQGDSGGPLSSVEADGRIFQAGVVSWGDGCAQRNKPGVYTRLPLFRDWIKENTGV
Procedure, shortened: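 Run at room temperature in 100 mM Tris-HCl (pH 8.5) with 100 mg/mL BSA. Enzyme and inhibitor were preincubated, then t-Boc-Gln-Ala-Arg-AMC was added and fluorescence read at ex 360 nm, em 480 nm over six to seven inhibitor concentrations. Ki came from Dixon plots at two substrate concentrations. A second format used purified matriptase with t-Boc-Gln-Ala-Arg-AFC in 100 mM Tris (pH 8.3) with BSA.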

| Ki (Prothrombin) [µM] | Ratio Ki [1] | Activity (Prothrombin (Bos taurus)) | Ki [2] [µM] | Structure (SMILES) |
| --- | --- | --- | --- | --- |
| 16.3 | 36 | – | – | CC[C@H](C)[C@@H]1NC(=O)[C@@H]2CCCN2C(=O)[C@@H]2CCCN2C(=O)[C@H]([C@@H](C)CC)NC(=O)[C@H](CO)NC(=O)[C@H](CCCCN)NC(=O)[C@H]([C@@H](C)O)NC(=O)[C@@H]2CSSC[C@H](NC1=O)C(=O)N[C@@H](Cc1ccc3ccccc3c1)C(=O)N1CCC[C@@H]1C(=O)N[C@@H](CC(=O)O)C(=O)NCC(=O)N[C@@H](CCCNC(=N)N)C(=O)N2 |
| 40.4 | 0.38 | – | – | CC[C@H](C)[C@@H]1NC(=O)[C@@H]2CCCN2C(=O)[C@@H]2CCCN2C(=O)[C@H]([C@@H](C)CC)NC(=O)[C@H](CO)NC(=O)[C@H](CCCCN)NC(=O)[C@H]([C@@H](C)O)NC(=O)[C@H](CO)NC(=O)[C@H](CCCNC(=N)N)NC(=O)CNC(=O)[C@H](CC(=O)O)NC(=O)[C@H]2CCCN2C(=O)[C@H](Cc2ccccc2)NC(=O)[C@H](CO)NC1=O |
| – | – | inactive | – | CC[C@H](C)[C@@H]1NC(=O)[C@@H]2CCCN2C(=O)[C@@H]2CCCN2C(=O)[C@H]([C@@H](C)CC)NC(=O)[C@H](CO)NC(=O)[C@H](CCCN)NC(=O)[C@H]([C@@H](C)O)NC(=O)[C@@H]2CSSC[C@H](NC1=O)C(=O)N[C@@H](Cc1ccccc1)C(=O)N1CCC[C@@H]1C(=O)N[C@@H](CC(=O)O)C(=O)NCC(=O)N[C@@H](CCCNC(=N)N)C(=O)N2 |
| 25.6 | 25.6 | – | – | CC[C@H](C)[C@@H]1NC(=O)[C@@H]2CCCN2C(=O)[C@@H]2CCCN2C(=O)[C@H]([C@@H](C)CC)NC(=O)[C@H](CO)NC(=O)[C@H](CCCCN)NC(=O)[C@H]([C@@H](C)O)NC(=O)[C@@H]2CSSC[C@H](NC1=O)C(=O)N[C@@H](Cc1ccc(-c3ccccc3)cc1)C(=O)N1CCC[C@@H]1C(=O)N[C@@H](CC(=O)O)C(=O)NCC(=O)N[C@@H](CCCNC(=N)N)C(=O)N2 |
| – | 50 | – | – | CC[C@H](C)[C@@H]1NC(=O)[C@@H]2CCCN2C(=O)[C@@H]2CCCN2C(=O)[C@H]([C@@H](C)CC)NC(=O)[C@H](CO)NC(=O)[C@H](CCCCN)NC(=O)[C@H]([C@@H](C)O)NC(=O)[C@@H]2CSSC[C@H](NC1=O)C(=O)N[C@@H](Cc1ccccc1)C(=O)N1CCC[C@@H]1C(=O)N[C@@H](CC(=O)O)C(=O)NCC(=O)N[C@@H](CCCNC(=N)N)C(=O)N2 |
| 0.86 | 0.18 | – | – | CC[C@H](C)[C@@H]1NC(=O)[C@@H]2CCCN2C(=O)[C@@H]2CCCN2C(=O)[C@H]([C@@H](C)CC)NC(=O)[C@H](CO)NC(=O)[C@H](CCCNC(=N)N)NC(=O)[C@H]([C@@H](C)O)NC(=O)[C@@H]2CSSC[C@H](NC1=O)C(=O)N[C@@H](Cc1ccccc1)C(=O)N1CCC[C@@H]1C(=O)N[C@@H](CC(=O)O)C(=O)NCC(=O)N[C@@H](CCCNC(=N)N)C(=O)N2 |

Second part, the compound before the results:

| Structure (SMILES) | Ki (Prothrombin) [µM] | Ratio Ki [1] | Activity (Prothrombin (Bos taurus)) | Ki [2] [µM] |
| --- | --- | --- | --- | --- |
| CC[C@H](C)[C@@H]1NC(=O)[C@@H]2CCCN2C(=O)[C@@H]2CCCN2C(=O)[C@H]([C@@H](C)CC)NC(=O)[C@H](CO)NC(=O)[C@H](CCCCN)NC(=O)[C@H]([C@@H](C)O)NC(=O)[C@@H]2CSSC[C@H](NC1=O)C(=O)N[C@@H](Cc1c(F)c(F)c(F)c(F)c1F)C(=O)N1CCC[C@@H]1C(=O)N[C@@H](CC(=O)O)C(=O)NCC(=O)N[C@@H](CCCNC(=N)N)C(=O)N2 | 33.6 | 37.8 | – | – |
| CC[C@H](C)[C@@H]1NC(=O)[C@@H]2CCCN2C(=O)[C@@H]2CCCN2C(=O)[C@H]([C@@H](C)CC)NC(=O)[C@H](CO)NC(=O)[C@H](CCCCN)NC(=O)[C@H]([C@@H](C)O)NC(=O)[C@@H]2CSSC[C@H](NC1=O)C(=O)N[C@@H](Cc1ccccc1)C(=O)N1CCC[C@@H]1C(=O)N[C@@H](CC(=O)O)C(=O)NCC(=O)N[C@@H](CCCCNC(=N)N)C(=O)N2 | 7.63 | 8.9 | – | – |
| CC[C@H](C)[C@@H]1NC(=O)[C@@H]2CCCN2C(=O)[C@@H]2CCCN2C(=O)[C@H]([C@@H](C)CC)NC(=O)[C@H](CO)NC(=O)[C@H](CCCCN)NC(=O)[C@H]([C@@H](C)O)NC(=O)[C@@H]2CSSC[C@H](NC1=O)C(=O)N[C@@H](Cc1ccccc1)C(=O)N1CCC[C@@H]1C(=O)N[C@@H](CC(=O)O)C(=O)NCC(=O)N[C@@H](CCCNC(N)=O)C(=O)N2 | 827 | 37 | – | – |
| CC[C@H](C)[C@@H]1NC(=O)[C@@H]2CCCN2C(=O)[C@@H]2CCCN2C(=O)[C@H]([C@@H](C)CC)NC(=O)[C@H](CO)NC(=O)[C@H](CCCCN)NC(=O)[C@H]([C@@H](C)O)NC(=O)[C@@H]2CSSC[C@H](NC1=O)C(=O)N[C@@H](Cc1ccccc1)C(=O)N1CCC[C@@H]1C(=O)N[C@@H](CC(=O)O)C(=O)NCC(=O)N[C@@H](Cc1ccc(NC(=N)N)cc1)C(=O)N2 | 164 | 1.8 | – | – |
| CC[C@H](C)[C@@H]1NC(=O)[C@@H]2CCCN2C(=O)[C@@H]2CCCN2C(=O)[C@H]([C@@H](C)CC)NC(=O)[C@H](CO)NC(=O)[C@H](CCCCCN)NC(=O)[C@H]([C@@H](C)O)NC(=O)[C@@H]2CSSC[C@H](NC1=O)C(=O)N[C@@H](Cc1ccccc1)C(=O)N1CCC[C@@H]1C(=O)N[C@@H](CC(=O)O)C(=O)NCC(=O)N[C@@H](CCCNC(=N)N)C(=O)N2 | 45.6 | 1.6 | – | – |
| CC[C@H](C)[C@@H]1NC(=O)[C@@H]2CCCN2C(=O)[C@@H]2CCCN2C(=O)[C@H]([C@@H](C)CC)NC(=O)[C@H](CO)NC(=O)[C@H](CCCCN)NC(=O)[C@H]([C@@H](C)O)NC(=O)[C@@H]2CSCSC[C@H](NC1=O)C(=O)N[C@@H](Cc1ccccc1)C(=O)N1CCC[C@@H]1C(=O)N[C@@H](CC(=O)O)C(=O)NCC(=O)N[C@@H](CCCNC(=N)N)C(=O)N2 | 10 | 62.5 | – | 0.16 |

From ChEMBL document CHEMBL1138311, “Design and synthesis of novel and potent inhibitors of the type II transmembrane serine protease, matriptase, based upon the sunflower trypsin inhibitor-1” (J Med Chem, 2007)
